According to ChEMBL document CHEMBL1157559, “Synthesis and biological evaluation of novel pyrazolyl-2,4-thiazolidinediones as anti-inflammatory and neuroprotective agents” (Bioorg Med Chem, 2010):
The source made the active and inactive calls. The calls are words filed in the database; no cut-off is given here.

Assays:
[1] = molecular target: T1, Prostaglandin G/H synthase 2 (Homo sapiens) (UniProt P35354); conditions: at 10 µM
T1 sequence (whole entry): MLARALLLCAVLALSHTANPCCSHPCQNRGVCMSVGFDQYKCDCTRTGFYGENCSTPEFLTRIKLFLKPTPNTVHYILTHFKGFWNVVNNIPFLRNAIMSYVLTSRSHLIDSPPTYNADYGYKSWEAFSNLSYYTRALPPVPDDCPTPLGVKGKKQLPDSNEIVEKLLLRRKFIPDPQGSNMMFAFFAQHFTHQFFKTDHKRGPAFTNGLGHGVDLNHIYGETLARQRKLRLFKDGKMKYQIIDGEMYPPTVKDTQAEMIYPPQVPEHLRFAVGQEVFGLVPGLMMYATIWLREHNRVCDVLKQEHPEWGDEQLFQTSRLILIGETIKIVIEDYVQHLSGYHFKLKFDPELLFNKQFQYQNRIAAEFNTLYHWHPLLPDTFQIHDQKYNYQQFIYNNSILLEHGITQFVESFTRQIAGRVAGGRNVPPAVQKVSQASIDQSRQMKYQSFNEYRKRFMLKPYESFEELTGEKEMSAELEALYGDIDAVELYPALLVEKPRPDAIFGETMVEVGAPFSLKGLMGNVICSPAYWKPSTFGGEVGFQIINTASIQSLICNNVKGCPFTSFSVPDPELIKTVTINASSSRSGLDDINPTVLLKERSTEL

Rattus norvegicus [2] = assay: Antiinflammatory activity in po dosed Wistar albino rat acute inflammatory model assessed as inhibition of formalin-induced paw edema administered 1 hr before formalin challenge measured after 3 hrs by plethysmometer; type: functional
How it was run: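 Rats dosed orally at 5, 10, 20, 40 and 50 mg/kg body weight. Edema volume inhibition measured 3 h after subplantar formalin (2%, 0.1 mL), and ED50 determined from these doses.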

Rattus norvegicus [3] = assay: Antiinflammatory activity in Wistar albino rat sub-acute inflammatory model assessed as inhibition of turpentine oil-induced granuloma pouch exudate volume at 20 mg/kg, po 1 hr before turpentine oil challenge for 7 days assessed measured on day 8; type: functional
How it was run: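 Male rats 120–150 g, five per group. Subcutaneous dorsal pouch made under ether with 2 mL air, then 0.5 mL turpentine oil injected. Compound 20 mg/kg po 1 h before turpentine, then daily for seven days. On day 8 exudate drawn by syringe under anesthesia and volume measured. % inhibition = (Vcontrol − Vtreated)/Vcontrol ×100.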

Rattus norvegicus [4] = assay: Gastrointestinal toxicity in Wistar albino rat assessed as hyperemia at 100 mg/kg/day, po administered twice daily for 3 days; type: organism-based; design: route oral; conditions: in vivo, 72 h
How it was run: (§1)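 Male rats 180–200 g, groups of five, fasted 12 h with water available. Compounds given orally as two equal doses at 0 and 12 h, 100 mg/kg per day, for three successive days; vehicle control 1% gum acacia. Rats killed 6 h after last dose. Stomach opened along greater curvature, washed with cold saline and inspected under 3× lens for hyperemia, hemorrhage, erosions or ulcers.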

Rattus norvegicus [5] = assay: Antiinflammatory activity in Wistar albino rat acute inflammatory model assessed as inhibition of formalin-induced paw edema at 20 mg/kg, po administered 1 hr before formalin challenge measured after 3 hrs by plethysmometer relative to control; type: functional; design: scale not given: the % may be the effect or the level left
How it was run: (§2)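 Male Wistar rats, 180–200 g, groups of five. Test compound 20 mg/kg po; 1 h later 0.1 mL 2% formalin injected subplantar into left hind paw under light ether anesthesia. Paw volume by water plethysmometer at 0 and 1, 2, 3, 4 h after formalin. % inhibition = (Vt−V0)control minus (Vt−V0)treated, divided by (Vt−V0)control ×100. Mean ± SEM, ANOVA with Student–Newman–Keuls.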

Rattus norvegicus [6] = assay: Antiinflammatory activity in Wistar albino rat acute inflammatory model assessed as inhibition of formalin-induced paw edema at 20 mg/kg, po administered 1 hr before formalin challenge measured after 4 hrs by plethysmometer relative to control; type: functional; design: scale not given: the % may be the effect or the level left
How it was run: as §2

THP-1 = assay: Cytotoxicity against LPS and IFN-gamma-stimulated human THP1 cells after 24 hrs; type: functional, cell-based; conditions: THP-1, 24 h
How it was run: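 THP-1 cells, 24-well, in DMEM-F12 with 5% FBS. Compound or DMSO added 15 min before LPS 0.5 µg/mL plus IFN-γ 150 U/mL. After 24 h, LDH release (fraction of Triton-lysed value, OD 490) and MTT were read. EC50 taken from curves of at least three independent experiments; the lower of the two assay values was reported.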

Rattus norvegicus [7] = assay: Antiinflammatory activity in Wistar albino rat acute inflammatory model assessed as inhibition of formalin-induced paw edema at 20 mg/kg, po administered 1 hr before formalin challenge measured after 1 hr by plethysmometer relative to control; type: functional; design: scale not given: the % may be the effect or the level left
How it was run: as §2

Rattus norvegicus [8] = assay: Gastrointestinal toxicity in Wistar albino rat assessed as ulceration at 100 mg/kg/day, po administered twice daily for 3 days; type: organism-based; design: route oral; conditions: in vivo, 72 h
How it was run: as §1

SH-SY5Y [9] = assay: Antineurotoxicity in human SH-SY5Y cells assessed as inhibition human THP1 cell supernatant-induced cytotoxicity compound pretreated 24 to 48 hrs to THP1 cells measured after 72 hrs of supernatant addition; type: functional, cell-based
How it was run: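 THP-1 cells in DMEM-F12 with 5% FBS, pretreated 15 min with compound or DMSO, then stimulated with LPS 0.5 µg/mL plus IFN-γ 150 U/mL for 24 or 48 h. Cell-free supernatant transferred to SH-SY5Y cells plated 24 h earlier. After 72 h, viability by LDH release and MTT. IC50 from curves of at least three independent experiments.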

[10] = molecular target: T2, Prostaglandin G/H synthase 1 (Ovis aries) (UniProt P05979); assay: Inhibition of ovine COX1 at 10 uM
T2 sequence (whole entry): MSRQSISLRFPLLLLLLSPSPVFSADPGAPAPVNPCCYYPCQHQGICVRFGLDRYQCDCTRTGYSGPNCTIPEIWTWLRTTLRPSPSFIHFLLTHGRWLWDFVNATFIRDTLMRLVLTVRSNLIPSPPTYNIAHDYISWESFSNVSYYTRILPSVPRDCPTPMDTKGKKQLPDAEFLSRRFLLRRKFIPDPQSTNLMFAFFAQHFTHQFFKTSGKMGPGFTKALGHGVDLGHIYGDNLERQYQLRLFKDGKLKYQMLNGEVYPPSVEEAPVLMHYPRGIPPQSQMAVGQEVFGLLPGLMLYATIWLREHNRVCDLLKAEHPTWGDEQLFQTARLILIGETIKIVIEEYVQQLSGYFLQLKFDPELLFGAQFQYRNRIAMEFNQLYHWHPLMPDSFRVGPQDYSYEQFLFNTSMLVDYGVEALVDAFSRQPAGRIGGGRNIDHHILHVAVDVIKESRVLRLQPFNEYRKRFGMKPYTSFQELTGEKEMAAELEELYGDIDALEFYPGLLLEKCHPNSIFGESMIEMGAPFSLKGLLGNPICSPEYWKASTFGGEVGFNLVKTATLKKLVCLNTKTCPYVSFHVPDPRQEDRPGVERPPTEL
How it was run: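 Kit assay with ovine COX-1, run per manufacturer's protocol. Read-out was percent inhibition of prostaglandin production, with compound at 10 µM and three experiments.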

SH-SY5Y [11] = assay: Neuroprotective activity in human SH-SY5Y cells assessed as inhibition of LPS, IFN-gamma-stimulated THP1 cellular supernatant-induced cytotoxicity after 72 hrs by LDH assay; type: functional, cell-based
How it was run: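 SH-SY5Y cells plated 24 h, then medium replaced with supernatant from THP-1 cells stimulated with LPS + IFN-γ for 48 h. Compound added directly to the SH-SY5Y cells at the time of transfer. Cell death measured by LDH release after 72 h; 4–6 independent experiments.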

Compound: O=C1NC(=O)/C(=C/c2cn(-c3ccc([N+](=O)[O-])cc3)nc2-c2ccc(Cl)cc2)S1
- inhibition [1]: 19.4%
- ED50 (Rattus norvegicus [2]): 15.2 mg/kg
- inhibition in vivo at 20 mg/kg (Rattus norvegicus [3]): 51%
- Activity (Rattus norvegicus [4]): Non-toxic
- Activity (Rattus norvegicus [5]): 68%
- Activity (Rattus norvegicus [6]): 68%
- EC50 (THP-1): > 100000 nM
- Activity (Rattus norvegicus [7]): 24%
- Activity (Rattus norvegicus [8]): 0%
- IC50 (SH-SY5Y [9]): 2000 nM
- inhibition [10]: 28.4%
- inhibition (SH-SY5Y [11]): inactive
